# Screening data (PubChem)
# Compounds with a hit are over-represented: about 4% of the library has one in this group of screens.
# ABHD5-PLIN5 inh: inhibitors of human ABHD5-perilipin-5 interaction. Q00G26+Q8WTS1. Split G. princeps luciferase complementation, luminescence, 4 h. inhibition, % at 4 µM. 0.78% of 360,000 active. AID 602281;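 active = inhibition above the mean inhibition across every tested compound plus 3 SD, cut at about 22% in these data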;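 note: 0% = DMSO only wells and the 100% control is not disclosed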
# Target sequence (Q00G26 whole entry, looked up): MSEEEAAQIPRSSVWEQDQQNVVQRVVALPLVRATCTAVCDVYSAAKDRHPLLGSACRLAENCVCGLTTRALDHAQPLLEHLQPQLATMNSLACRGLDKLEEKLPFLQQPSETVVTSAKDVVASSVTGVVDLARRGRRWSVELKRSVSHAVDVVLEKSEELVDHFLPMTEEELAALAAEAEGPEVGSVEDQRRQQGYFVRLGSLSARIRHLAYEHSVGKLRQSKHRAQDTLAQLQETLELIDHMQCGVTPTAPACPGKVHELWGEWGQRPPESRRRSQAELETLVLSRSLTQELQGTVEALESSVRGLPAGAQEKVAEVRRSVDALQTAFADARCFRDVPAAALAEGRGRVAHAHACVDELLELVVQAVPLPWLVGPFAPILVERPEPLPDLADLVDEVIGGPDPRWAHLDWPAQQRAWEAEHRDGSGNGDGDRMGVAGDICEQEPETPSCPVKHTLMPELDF
# Target sequence (Q8WTS1 whole entry, looked up): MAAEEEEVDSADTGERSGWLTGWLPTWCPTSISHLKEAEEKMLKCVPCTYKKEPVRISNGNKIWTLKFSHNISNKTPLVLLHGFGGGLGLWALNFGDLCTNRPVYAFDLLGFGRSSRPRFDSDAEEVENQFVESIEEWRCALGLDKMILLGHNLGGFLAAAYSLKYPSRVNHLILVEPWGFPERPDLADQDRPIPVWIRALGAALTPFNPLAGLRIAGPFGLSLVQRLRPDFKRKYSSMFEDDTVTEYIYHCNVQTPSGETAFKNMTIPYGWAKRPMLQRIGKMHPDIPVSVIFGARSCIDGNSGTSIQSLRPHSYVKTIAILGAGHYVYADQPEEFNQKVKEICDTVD
# CHOP UPR activ: activators of apoptotic arm of unfolded protein response (CHOP); CHO-CHOP luciferase reporter, UPR activation, luminescence; percent of tunicamycin response over DMSO baseline; 0.34% of 330,000 active; AID 449763; activation, % at 10 µM;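 active = at 10 µM dose, activation of 40% or more, normalized to positive control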;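 note: 100% = tunicamycin at 10 µg/mL and 0% = DMSO alone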
#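 Evaluation: % reporter activation, DMSO baseline versus tunicamycin full activation; System: CHO-CHOP luciferase reporter cell line; Input: 500 cells/well; Incubation: 6 h compound treatment, 37 °C; Measured by: Steady-Glo luciferase luminescence; Dosing: one dose, 10 µM in 0.5% DMSO; Buffer or medium: F12 medium, 10% FBS; Benchmarks: positive tunicamycin 10 µg/mL, negative DMSO alone.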
# Granule exo inh: lytic granule exocytosis inhibition. TALL-104 LAMP-1 surface exposure, flow cytometry; cells stimulated with thapsigargin and PMA. inhibition, % at 10 µM. 0.66% of 360,000 active. AID 651702;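 active = inhibition above about 55%, limit read from the data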
# XBP1 UPR activ: adaptive UPR (XBP1) activation | 0.33% of 330,000 active | CHO-XBP1 luciferase reporter, IRE1-XBP1 UPR activation, luminescence; percent of tunicamycin response, DMSO as zero | activation, % at 20 µM;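 active = versus positive control, 20 µM dose yields 30% or more activation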;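 note: 100% = tunicamycin at 10 µg/mL and 0% = DMSO only wells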
#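 Material: CHO-XBP1 cells stably carrying IRE1-XBP1-driven luciferase reporter / Amount: 1000 cells per well / Compound: 20 µM, 1% DMSO / Times: 6 h treatment, 37 °C / Detection: luciferase luminescence / Measure: % activation of reporter signal versus tunicamycin and DMSO controls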
# Mdm2 MdmX PPI: inhibitors of human Mdm2/MdmX interaction | SaOS-2 split-luciferase Mdm2/MdmX complementation, luminescence | AID 485346 | 3% of 330,000 active | inhibition, % at 8 µM;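 active = inhibition of at least 50% at 8 µM in the primary screen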
# Mdm2-MdmX conf: confirmation of human Mdm2/MdmX interaction inhibitors | 55% of 10,000 active | inhibition, % at 8 µM | shares compounds with Mdm2 MdmX PPI | Mdm2-MdmX binding, luminescent assay | AID 489028; in the data active = inhibition above about 40%
# FLuc counter: full-length luciferase inhibition in Mdm2/MdmX counter-screen. shares compounds with Mdm2 MdmX PPI. SaOS-2 full-length luciferase counterscreen, luminescence. inhibition, % at 8 µM. 77% of 6,200 active. AID 504607;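 active = mean inhibition at 8 µM reaching about 37%, which flags the compound as non-specific, limit read from the data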;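 note: p53-null SaOS-2 cells with luciferase driven by a doxycycline-inducible promoter; compound on cells about two nights before reading with doxycycline added after day one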
# The depositor's hits bear a star; nt = not tested or not shown.
SMILES,ABHD5-PLIN5 inh,CHOP UPR activ,Granule exo inh,XBP1 UPR activ,Mdm2 MdmX PPI,Mdm2-MdmX conf,FLuc counter
FC(F)(F)c1ccnc(NCc2ccc(Cl)cc2)n1,3,0,-7,-1,-9,nt,nt
N#Cc1c(-c2ccccc2)oc(=O)c2ccccc12,0,1,-1,-1,21,nt,nt
Cc1ccc(/C=C/C(=O)c2c(C)cc(C)[nH]c2=O)cc1,19,0,0,6,70*,45*,51*
COc1ccccc1N(Cc1ccccc1)S(=O)(=O)c1cccc(C(=O)NC2CC(C)(C)NC(C)(C)C2)c1,13,2,16,4,97*,64*,72*
COc1ccc(Nc2nc(-c3ccccc3)nc3ccccc23)cc1S(=O)(=O)N1CCOCC1,1,5,-5,15,79*,77*,63*
COc1ccc(/C=C/C(=O)OCC(=O)c2ccccc2F)cc1,7,3,9,2,-21,nt,nt
C[C@@H]1C(=O)O[C@@H]2CC34[C@H]5C[C@@H](C(C)(C)C)C36[C@H](OC(=O)[C@@H]6O)OC4(C(=O)O5)[C@@]12O (stereo not given in full),0,-1,0,-4,-1,nt,nt
COc1ccc(-c2csc3nc(C)nc(N4CCC(C)CC4)c23)cc1OC,-7,1,1,-3,66*,38,84*
O=C1NC(Cc2ccccc2)C(=O)Nc2ccc(Br)cc21 (stereo not given),-2,4,-4,-4,2,nt,nt
CCOc1ccccc1/C=N/NC(=O)c1nnn(-c2nonc2N)c1CN1CCC(C)CC1,-2,1,42,2,-28,nt,nt
CCC(=O)N/N=C(\C)CC(=O)Nc1cc(Cl)ccc1C,7,0,10,0,30,nt,nt
C[C@H]1CN([C@@H](C)CO)C(=O)c2cc(NC(=O)C3CCCCC3)ccc2O[C@H]1CN(C)Cc1ccc(-c2ccccc2)cc1,6,12,-3,4,81*,23,nt
O=[N+]([O-])c1cc(C(F)(F)F)ccc1-n1nnc2ccccc21,3,-1,2,-1,64*,10,nt
Cc1ccc(-c2nnc3n2N=C(c2ccc(Br)cc2)CS3)cc1,-2,0,0,29,14,nt,nt
Cc1cccc(NC(=O)c2nc[nH]c2C(=O)NC2CCN(C(=O)OC(C)(C)C)CC2)c1,-7,4,-3,1,55*,26,nt
COc1ccccc1NC(=O)c1cc(-c2cc(OC)c(OC)c(OC)c2)nc2ccccc12,-3,4,19,1,55*,29,nt
CCN(CC)c1ccc(NC(=O)CSc2nc3ccccc3c(=O)n2-c2cc(S(=O)(=O)N(C)C)ccc2C)cc1,10,-1,3,1,10,nt,nt
Cc1cc2c(cc1C)-c1nnc(-c3ccc4ccccc4n3)n1C(C)(C)C2,nt,-1,nt,1,70*,-1,nt
COc1ccc(CCN(C)C(=O)c2cc(-c3ccccc3)nc3ccc(C)cc23)cc1OC,0,0,11,-1,2,nt,nt
CCn1c(=N)n(CC(=O)c2ccco2)c2ccccc21,5,-4,-1,2,29,nt,nt
CCOC(=O)c1c(C)n(-c2ccc(C)cc2)c2ccc(O)c(CN(C)C)c12,16,1,19,1,54*,40,66*
COC(=O)c1cc(Cl)c(NC(=O)/C=C/c2ccc(Cl)cc2)cc1OC,1,-1,-1,-4,58*,-32,nt
COc1ccc(C(=O)Nc2ccccc2C(=O)N(Cc2ccco2)C(C(N)=O)C(C)C)cc1 (stereo not given),-5,2,6,0,66*,21,nt
COc1cccc(NC(=O)c2nc(SC)ncc2Cl)c1,-2,2,-7,-1,9,nt,nt
Cc1ccc(S(=O)c2snnc2C)cc1 (stereo not given),-4,3,-3,2,-7,nt,nt
SMILES,ABHD5-PLIN5 inh,CHOP UPR activ,Granule exo inh,XBP1 UPR activ,Mdm2 MdmX PPI,Mdm2-MdmX conf,FLuc counter
COc1ccc(-c2nnc(SCC(=O)N3CCCCC3)o2)c(OC)c1,-4,2,0,5,-29,nt,nt
CCOC(=O)c1cc(CC)sc1NC(=O)COc1ccc2c(C)cc(=O)oc2c1,1,-2,7,3,82*,43*,46*
COc1ccc(C(CNC(=O)COc2ccccc2C#N)N2CCOCC2)cc1 (stereo not given),1,-4,2,-3,-8,nt,nt
O=c1c(Cl)c(Cl)cnn1Cc1nnc(-c2ccccc2Br)o1,15,-8,24,-7,100*,100*,54*
CCOC(=O)c1ccc(-c2c(-c3cc(OC)c(OC)c(OC)c3)noc2C)cc1F,4,-2,10,6,62*,52*,89*
COc1ccc(CCNC(=O)CC2Nc3cc(C)c(C)cc3NC2=O)cc1OC (stereo not given),0,3,2,0,23,nt,nt
COc1ccccc1NS(=O)(=O)c1cccc(N=C2N=C(N)c3ccccc32)c1,-5,-2,-1,2,51*,24,nt
C#CCn1c(=NC(=O)c2cccs2)sc2cccc(OCC)c21,-1,2,-6,12,64*,-4,nt
Cc1cc(C)nc(Nc2ccccc2Cl)n1,-9,1,-13,-1,8,nt,nt
O=C(O)/C=C\c1cc2c(cc1[N+](=O)[O-])OCO2,9,8,-6,17,-6,nt,nt
CC(C)Cn1c(N)c(C(=O)CSc2ncccn2)c(=O)n(C)c1=O,4,0,-5,0,25,nt,nt
CCCC(O)(CCC)C(=O)NN(C(=O)CCl)c1ccccc1,-2,-1,-2,2,58*,23,nt
Cc1ccc(CNC(=O)C2CCC(CNc3nc(=S)[nH]c4ccccc34)CC2)cc1 (stereo not given),0,-2,-2,0,23,nt,nt
Cc1ccc(S(=O)(=O)Oc2ccccc2/C=N/N=C(N)N)cc1,8,-2,0,-2,29,nt,nt
N#C/C(=N\Nc1ccc(Cl)cc1)C(=O)c1ccccc1,6,4,4,0,84*,56*,44*
C[C@@H](C(=O)Nc1ccc2c(c1)OCCO2)n1c(=O)[nH]c2ccccc2c1=O,0,-6,-8,-9,62*,81*,76*
COC(=O)c1cccc(Nc2nc(-c3cccnc3)nc3ccccc23)c1,-4,9,32,2,70*,43*,72*
COc1ccccc1Cn1c(=O)c2ccccc2n2c(Sc3ncnc4sccc34)nnc12,14,5,-5,6,76*,30,nt
COc1cc(-c2cc(C(=O)Nc3ccncc3)c3ccccc3n2)cc(OC)c1OC,3,3,1,-1,18,nt,nt
Cc1c(C(=O)OCC(=O)Nc2ccc(S(N)(=O)=O)cc2)oc2c1ccc1ccccc12,-1,0,-8,1,52*,23,nt
